Published values from different studies.
Each line is one published result; the experiments were not run side by side. Values after ≈ are worked out from the molar mass of the structure shown.

N#Cc1ccc(C[C@H](Nc2ncc(-c3ccc(F)cc3)o2)C(=O)N2CCc3ccccc32)cc1  kinetic solubility (aqueous buffer; 2 h, pH 7.4, 37 °C): 1.8 µM (≈ 0.814 µg/mL)
COc1cc(C2Oc3cc([C@H]4Oc5cc(O)cc(O)c5C(=O)[C@@H]4O)ccc3OC2CO)ccc1O (some centres unmarked)  Papp B→A (Caco-2; 100 µg/mL, 2 h): 17.2 ×10⁻⁶ cm/s
COc1ccc(-c2nn(-c3ccccc3)cc2C=NNc2cn[nH]c(=O)c2Cl)cc1  CC50 (Jurkat; cell growth or viability, imaging): > 40 µM
CCN1CCN(Cc2ccc(Nc3nc4ccc(Oc5ccnc(NC(=O)C6CCN(C)CC6)c5)cc4n3C)cc2C(F)(F)F)CC1  pKa: 8.8
CC[C@H](C)[C@H](NC(=O)[C@H](CCC(=O)O)NC(=O)[C@H](CCC(=O)O)NC(=O)[C@@H]1CCCN1C(=O)[C@H](CO)NC(=O)[C@H](C)NC(=O)[C@H](CC(=O)O)NC(=O)[C@H](CCC(=O)O)NC(=O)[C@H](CCC(=O)O)NC(=O)[C@@H]1CCCN1C(=O)[C@H](CCCCNC(=O)COCCOCCNC(=O)COCCOCCNC(=O)CC[C@H](NC(=O)CCCCCCCCCCCCCCCCC(=O)O)C(=O)O)NC(=O)[C@H](C)NC(=O)[C@@H]1CCCN1C(=O)[C@H](C)NC(=O)CC(C)C)C(=O)N[C@@H](CCC(N)=O)C(=O)N[C@@H](CCCNC(=N)N)C(=O)N[C@@H](Cc1ccc(O)cc1)C(=O)N[C@@H](Cc1ccc(O)cc1)C(=O)N[C@H](C(=O)N[C@@H](CO)C(=O)N[C@@H](CC(C)C)C(=O)N[C@@H](CCCNC(=N)N)C(=O)N[C@@H](Cc1c[nH]cn1)C(=O)N[C@@H](Cc1ccc(O)cc1)C(=O)N[C@@H](Cc1ccc(O)cc1)C(=O)N[C@@H](CC(N)=O)C(=O)N[C@@H](Cc1c[nH]c2ccccc12)C(=O)N[C@@H](CC(C)C)C(=O)N[C@H](C(=O)N[C@@H](CCCNC(=N)N)C(=O)N[C@@H](CCC(N)=O)C(=O)N[C@@H](CCCNC(=N)N)C(=O)N[C@@H](Cc1ccc(O)cc1)C(N)=O)[C@@H](C)O)C(C)C  Tmax (male beagle dog, plasma; subcutaneous, 5 nmol/kg): 32 h
O=c1c(-c2ccc(O)cc2)coc2c([C@@H]3O[C@H](CO)[C@@H](O)[C@H](O)[C@H]3O)c(O)ccc12  Papp B→A (Caco-2; 100 µg/mL, 2 h): 5.66 ×10⁻⁶ cm/s
COc1cc(/C=C/C(=O)/C=C/c2ccc(O)c(OC)c2)ccc1O  viability (WRL68; cell growth or viability, MTT; 3.2 µg/mL, 48 h): 11.5%
NC/C(=C\F)COc1cccc(Cn2c(=S)[nH]c(=O)c3[nH]cnc32)c1  inhibition (ATP-dependent translocase ABCB1 (ABCB1, Homo sapiens, UniProt P08183); transporter efflux, inhibitor; 30 µM): < 50%
O=c1c(O[C@@H]2O[C@H](CO)[C@H](O)[C@H](O)[C@H]2O)c(-c2ccc(O)c(O)c2)oc2cc(O)cc(O)c12  Papp A→B (Caco-2; 100 µg/mL): 0.383 ×10⁻⁶ cm/s
COc1cc(/C=C/c2cc(/C=C/c3ccc(O)c(OC)c3)n(-c3ccc(Cl)cc3Cl)n2)ccc1O  CC50 (WRL68; cell growth or viability, MTT; 48 h): > 99 µM
Cc1cc(C)c(CNC(=O)c2cc(Cl)c3c(c2C)O[C@@](C)([C@H]2CC[C@H](N(C)C)CC2)O3)c(=O)[nH]1  Papp B→A (Caco-2; 10 µM): 20.4 ×10⁻⁶ cm/s
